Measurements of several laboratories.
Lines come from different studies, so protocols differ.
Target: Serine/threonine-protein kinase PAK 3 (PAK3, Homo sapiens, UniProt O75914)

`CC(C)CC(=O)N1CCc2nc(-c3ccc(Br)cc3)nc(N(C)Cc3ccccc3)c2C1` has a remaining binding of 100% (cell-free assay; competition with immobilised ligand; 0.1 µM).
The activity vs control of `Cc1ccc(C(=O)NCc2ccsc2)cc1C#Cc1cn(C(C)C)c2ncnc(N)c12` is reported as 78% (enzyme activity; inhibitor; 1 µM).
With `Cc1ccc(Nc2nccc(N(C)c3ccc4c(C)n(C)nc4c3)n2)cc1S(N)(=O)=O` the inhibition was 29% (enzyme activity; inhibitor; 0.3 µM).
For `Clc1ccc(Nc2nnc(Cc3ccncc3)c3ccccc23)cc1`, the remaining signal was 107% (cell-free assay; 0.5 µM).
With `COc1cc(-c2cn(C3CCc4ccccc4N(CC(F)(F)F)C3=O)nn2)ccc1-n1ccc(C)n1` (stereo not drawn) the remaining binding was 100% (cell-free assay; competition with immobilised ligand; 1 µM).
`CC(C)(O)[C@H]1CC[C@H](Nc2ccc3ncc(-c4cccc(C(F)(F)F)c4)n3n2)CC1` has a remaining activity of 94.2% (enzyme activity; inhibitor; 1 µM).
`CCCOc1ccc([C@H]2[C@H](C(=O)O)[C@@H](c3ccc4c(c3)OCO4)CN2CC(=O)Nc2c(CC)cccc2CC)cc1` has a remaining binding of 100% (cell-free assay; competition with immobilised ligand; 1 µM).
`Cc1sc(C(=O)NC2COC2)cc1-n1cc(NC(=O)Nc2c(F)cccc2Cl)cn1` gave a remaining activity of 114% (enzyme activity; inhibitor; 10 µM).
The remaining binding of `N#CC1(c2ccccn2)CCN(Cc2cc(C(=O)N3CCCC3)c(=O)n3ccccc23)CC1` is reported as 100% (cell-free assay; competition with immobilised ligand; 1 µM).
`COc1cc2ncnc(Nc3ccc(Oc4ccccc4)c(C)c3C)c2cc1OC` has an inhibition of 10% (enzyme activity; inhibitor; 1 µM).
For `O=C1NC(=O)c2cc(Nc3ccc(F)cc3)c(Nc3ccc(F)cc3)cc21`, the remaining signal was 99.4% (cell-free assay; 0.5 µM).
`COc1cc(Cl)c(C(=O)N[C@@H](CN[C@H]2CC[C@@H](N)CC2)Cc2ccc(C#N)cc2)cc1-c1ccc(CN[C@H](C)c2ccc(C)cc2)o1` gave a remaining activity of 101% (enzyme activity; inhibitor; 1 µM).
The remaining binding of `O=C(Nc1cccnn1)N1CC(C/C=C/c2cncc(Oc3ccc(C(F)(F)F)cn3)n2)C1` is reported as 100% (cell-free assay; competition with immobilised ligand; 1 µM).
`O=C(Nc1cnn(-c2csc(C(=O)NC3COC3)c2)c1)Nc1c(F)cccc1Cl` gave a remaining activity of 64.2% (enzyme activity; inhibitor; 5 µM).
For `N#CCCc1ccc2c(c1)-c1[nH]c3ccc([N+](=O)[O-])cc3c1CC(=O)N2`, the remaining signal was 97.1% (cell-free assay; 0.5 µM).
`Nc1ncnc2occ(-c3ccc(NC(=O)Nc4cc(C(F)(F)F)ccc4F)cc3)c12` has a remaining signal of 14% (cell-free assay; inhibitor; 20 µM).
`O=C(N[C@H]1CCCCC/C=C\C2C[C@@]2(C(=O)O)NC(=O)[C@@H]2C[C@@H](Oc3ccncc3)CN2C1=O)OC1CCCC1` (stereo partly drawn) has a remaining binding of 88% (binding; competition with immobilised ligand; 1 µM).
The remaining signal of `COc1cc2c(Nc3ccc(Br)cc3F)ncnc2cc1OCC1CCN(C)CC1` is reported as 103% (cell-free assay; 0.5 µM).
